For the experiment, the system named is SYF. Briefly: Effect on proliferation of mouse SYF cells expressing FRB3-ubiquitin-C-v-src construct at 100 nM after 24 hsr by MTT assay. In kind it is functional, cell-based. Summed up: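 SYF cells (DMEM/10% FBS, 37°C, 5% CO2) transfected via FuGENE-6 with construct 1 plus v-Src cleavage construct; after 24 h expression, trypsinized, ~1 × 10^4 cells replated with rapamycin (100 nM) or DMSO; MTT proliferation assay performed after a further 24 h.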
(In general: Formazan colour is commonly taken as a measure of viable cells.)

The source made the active and inactive calls. The rule behind the calls is not given here.

Consider `CO[C@H]1C[C@@H]2CC[C@@H](C)[C@@](O)(O2)C(=O)C(=O)N2CCCC[C@H]2C(=O)O[C@H]([C@H](C)C[C@@H]2CC[C@@H](O)[C@H](OC)C2)CC(=O)[C@H](C)/C=C(\C)[C@@H](O)[C@@H](OC)C(=O)[C@H](C)C[C@H](C)/C=C/C=C/C=C/1C`, for which the result was Active.
